Test results from ChEMBL document CHEMBL4251682, “Nitric Oxide Inhibitory Sesquiterpenoids and Its Dimers from Artemisia freyniana” (J Nat Prod, 2018).

Legend:
HCT-116 = assay: Cytotoxicity against human HCT116 cells by MTT assay; format: functional, cell-based
Method in brief: (§1)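 MTT-based growth inhibition of HCT116 and DU145 cells following an established protocol, with taxol as positive control.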

DU-145 = assay: Cytotoxicity against human DU145 cells by MTT assay; format: functional, cell-based; method in brief: as §1
RAW264.7 [1] = assay: Cytotoxicity against mouse RAW264.7 cells assessed as effect on cell viability at 50 uM by MTT assay; format: cell-based; conditions: raw264.7, 50 µM
RAW264.7 [2] = assay: Inhibition of LPS-induced nitric oxide production in mouse RAW264.7 cells after 24 hrs by Griess assay; format: functional, cell-based; conditions: RAW264.7, 24 h

SMILES	IC50 (HCT-116)	IC50 (DU-145)	Activity (RAW264.7 [1])	IC50 (RAW264.7 [2])
C=C(C(=O)O)[C@H]1C[C@@]23O[C@@]2(C)CCC[C@]3(C)C[C@@H]1OC(C)=O	> 50 µM	> 50 µM	Non-Toxic	
C=C(C(=O)O)[C@@H]1CC=C2[C@H](O)CC[C@H](C)[C@@]2(C)C1	> 50 µM	> 50 µM	Non-Toxic	18.9 µM
C=C(C(=O)O)[C@@H]1C[C@@H]2O[C@@]23CCC[C@H](C)[C@@]3(C)C1	> 50 µM	> 50 µM	Non-Toxic	10.8 µM
C[C@@H]1C[C@H]2[C@@H]3CCC4=CC(=O)C=C[C@]4(C)[C@@]3(F)[C@@H](O)C[C@]2(C)[C@@]1(O)C(=O)CO [DEXAMETHASONE]				10.7 µM
